Experimental data from ChEMBL document CHEMBL3045285, “Synthesis and insecticidal activities of novel anthranilic diamides containing modified N-pyridylpyrazoles” (2010).

Experiments:
Type in all cases: functional
Mythimna separata [1] = experiment: Insecticidal activity against fourth-instar larval stage of Mythimna separata (Oriental armyworm) in compound pretreated Zea mays L. Tangyu 10 leaves assessed as mortality at 20 mg/l at 25 +/-1 degC after 2 days
Summary of the method: (§1)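 Greenhouse-reared fourth-instar oriental armyworm larvae. Corn (Tangyu 10) leaves laid on moist filter paper in Petri dishes, sprayed with test solution (200 mg/L solution diluted in distilled water), then air-dried. Ten larvae per dish. Held at 25 ± 1 °C; mortality scored dead/alive 2 days post-treatment. Triplicate treatments, Abbott-corrected, 0–100 scale.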

Mythimna separata [2] = experiment: Insecticidal activity against fourth-instar larval stage of Mythimna separata (Oriental armyworm) in compound pretreated Zea mays L. Tangyu 10 leaves assessed as mortality at 100 mg/l at 25 +/-1 degC after 2 days; summary of the method: as §1
Mythimna separata [3] = experiment: Insecticidal activity against fourth-instar larval stage of Mythimna separata (Oriental armyworm) in compound pretreated Zea mays L. Tangyu 10 leaves assessed as mortality at 200 mg/l at 25 +/-1 degC after 2 days; summary of the method: as §1
Mythimna separata [4] = experiment: Insecticidal activity against fourth-instar larval stage of Mythimna separata (Oriental armyworm) in compound pretreated Zea mays L. Tangyu 10 leaves assessed as mortality at 50 mg/l at 25 +/-1 degC after 2 days; summary of the method: as §1
Mythimna separata [5] = experiment: Insecticidal activity against fourth-instar larval stage of Mythimna separata (Oriental armyworm) in compound pretreated Zea mays L. Tangyu 10 leaves assessed as mortality at 10 mg/l at 25 +/-1 degC after 2 days; summary of the method: as §1
Plutella xylostella [6] = experiment: Insecticidal activity against second-instar larval stage of Plutella xylostella (diamondback moth) in cabbage leaves assessed as mortality at 2.5 mg/l at 25 +/-1 degC treated for 3 secs before larva infestation measured after 2 days by leaf-dip method; conditions: 48 h
Summary of the method: (§2)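 Greenhouse-reared diamondback moth larvae tested by leaf-dip method at 25 ± 1 °C. Test solution made at 200 mg/L, then diluted with distilled water to working concentrations. Mortality scored dead/alive, corrected with Abbott's formula and expressed on a 0–100 scale.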

Plutella xylostella [7] = experiment: Insecticidal activity against second-instar larval stage of Plutella xylostella (diamondback moth) in cabbage leaves assessed as mortality at 10 mg/l at 25 +/-1 degC treated for 3 secs before larva infestation measured after 2 days by leaf-dip method; conditions: 48 h; summary of the method: as §2
Plutella xylostella [8] = experiment: Insecticidal activity against second-instar larval stage of Plutella xylostella (diamondback moth) in cabbage leaves assessed as mortality at 1 mg/l at 25 +/-1 degC treated for 3 secs before larva infestation measured after 2 days by leaf-dip method; conditions: 48 h; summary of the method: as §2
Plutella xylostella [9] = experiment: Insecticidal activity against second-instar larval stage of Plutella xylostella (diamondback moth) in cabbage leaves assessed as mortality at 20 mg/l at 25 +/-1 degC treated for 3 secs before larva infestation measured after 2 days by leaf-dip method; conditions: 48 h; summary of the method: as §2
Plutella xylostella [10] = experiment: Insecticidal activity against second-instar larval stage of Plutella xylostella (diamondback moth) in cabbage leaves assessed as mortality at 5 mg/l at 25 +/-1 degC treated for 3 secs before larva infestation measured after 2 days by leaf-dip method; conditions: 48 h; summary of the method: as §2

| Compound | mortality at 20 µg/mL (Mythimna separata [1]) [%] | mortality at 100 µg/mL (Mythimna separata [2]) [%] | mortality at 200 µg/mL (Mythimna separata [3]) [%] | mortality at 50 µg/mL (Mythimna separata [4]) [%] | other results |
| --- | --- | --- | --- | --- | --- |
| CNC(=O)c1cc(Cl)cc(C)c1NC(=O)c1cc(CNC(C)=O)nn1-c1ncccc1Cl | 0 | 100 | 100 | 100 |  |
| CCOC(=O)c1cc(C(=O)Nc2c(C)cc(Cl)cc2C(=O)NOC)n(-c2ncccc2Cl)n1 |  |  | 50 |  |  |
| CNC(=O)c1cc(Cl)cc(C)c1NC(=O)c1cc(C(=O)NC(C)(C)C)nn1-c1ncccc1Cl | 40 | 100 | 100 | 100 |  |
| CNC(=O)c1cc(Cl)cc(C)c1NC(=O)c1cc(COC(C)=O)nn1-c1ncccc1Cl | 100 | 100 | 100 | 100 | mortality at 10 µg/mL (Mythimna separata [5]): 0%; mortality at 2.5 µg/mL (Plutella xylostella [6]): 45%; mortality at 10 µg/mL (Plutella xylostella [7]): 90%; mortality at 1 µg/mL (Plutella xylostella [8]): 0%; mortality at 20 µg/mL (Plutella xylostella [9]): 100%; mortality at 5 µg/mL (Plutella xylostella [10]): 70% |
| CNC(=O)c1cc(Cl)cc(C)c1NC(=O)c1cc(CN)nn1-c1ncccc1Cl |  |  | 20 |  |  |
| CCOC(=O)c1cc(C(=O)Nc2c(C)cc(Cl)cc2C(=O)NC2CC2)n(-c2ncccc2Cl)n1 |  | 100 | 100 | 80 |  |
| CNC(=O)c1cc(Cl)cc(C)c1NC(=O)c1cc(CO)nn1-c1ncccc1Cl | 60 | 100 | 100 | 100 |  |
| CNC(=O)c1cc(Cl)cc(C)c1NC(=O)c1cc(C=O)nn1-c1ncccc1Cl |  | 40 | 100 |  |  |
| CNC(=O)c1cc(C(=O)Nc2c(C)cc(Cl)cc2C(=O)NCc2ccccc2)n(-c2ncccc2Cl)n1 |  | 60 | 100 |  |  |
| CCCNC(=O)c1cccc(C)c1NC(=O)c1cc(C(=O)OCC)nn1-c1ncccc1Cl |  | 100 | 100 | 60 |  |
| CNC(=O)c1cc(Cl)cc(C)c1NC(=O)c1cc(COS(C)(=O)=O)nn1-c1ncccc1Cl | 40 | 100 | 100 | 100 |  |
| CNC(=O)c1cc(Cl)cc(C)c1NC(=O)c1cc(COC(=O)CCCCl)nn1-c1ncccc1Cl | 60 | 100 | 100 | 100 |  |
| CCCCNC(=O)c1cc(C(=O)Nc2c(C)cc(Cl)cc2C(=O)NC)n(-c2ncccc2Cl)n1 | 20 | 100 | 100 | 100 |  |
| CCOC(=O)c1cc(C(=O)Nc2c(C)cccc2C(=O)NC(C)C)n(-c2ncccc2Cl)n1 |  | 100 | 100 | 60 |  |
| CONC(=O)c1cc(Cl)cc(C)c1NC(=O)c1cc(COC(C)=O)nn1-c1ncccc1Cl |  | 0 | 100 |  |  |
| CNC(=O)c1cccc(C)c1NC(=O)c1cc(COC(C)=O)nn1-c1ncccc1Cl |  | 60 | 100 |  |  |
| CC(=O)OCc1cc(C(=O)Nc2c(C)cc(Cl)cc2C(=O)NCc2ccccc2)n(-c2ncccc2Cl)n1 | 40 | 100 | 100 | 100 |  |
| CNC(=O)c1cc(Cl)cc(C)c1NC(=O)c1cc(C(=O)Nc2ccccc2)nn1-c1ncccc1Cl | 0 | 100 | 100 | 100 |  |
| CNC(=O)c1cc(C(=O)Nc2c(C)cc(Cl)cc2C(=O)NOC)n(-c2ncccc2Cl)n1 |  |  | 0 |  |  |
| CCCCNC(=O)c1cc(Cl)cc(C)c1NC(=O)c1cc(C(=O)NC)nn1-c1ncccc1Cl |  | 20 | 100 |  |  |
| CCCNC(=O)c1cccc(C)c1NC(=O)c1cc(COC(C)=O)nn1-c1ncccc1Cl | 40 | 100 | 100 | 100 |  |
| CNC(=O)c1cc(Cl)cc(C)c1NC(=O)c1cc(C(=O)OCc2ccccc2)nn1-c1ncccc1Cl |  | 40 | 100 |  |  |

| Compound | mortality at 20 µg/mL (Mythimna separata [1]) [%] | mortality at 100 µg/mL (Mythimna separata [2]) [%] | mortality at 200 µg/mL (Mythimna separata [3]) [%] | mortality at 50 µg/mL (Mythimna separata [4]) [%] | other results |
| --- | --- | --- | --- | --- | --- |
| CNC(=O)c1cc(Cl)cc(C)c1NC(=O)c1cc(C(=O)OC2CCCCC2)nn1-c1ncccc1Cl |  | 40 | 100 |  |  |
| CCOC(=O)c1cc(C(=O)Nc2c(C)cc(Cl)cc2C(=O)NC(C)(C)C)n(-c2ncccc2Cl)n1 |  | 100 | 100 | 70 |  |
| CNC(=O)c1cc(Cl)cc(C)c1NC(=O)c1cc(COC(=O)COC(C)=O)nn1-c1ncccc1Cl | 40 | 100 | 100 | 100 |  |
| CNC(=O)c1cc(Cl)cc(C)c1NC(=O)c1cc(COS(=O)(=O)c2ccc(C)cc2)nn1-c1ncccc1Cl | 80 | 100 | 100 | 100 |  |
| CCOC(=O)c1cc(C(=O)Nc2c(C)cc(Cl)cc2C(=O)NC(C)C)n(-c2ncccc2Cl)n1 |  |  | 70 |  |  |
| CNC(=O)c1cc(C(=O)Nc2c(C)cc(Cl)cc2C(=O)NC2CC2)n(-c2ncccc2Cl)n1 | 100 | 100 | 100 | 100 | mortality at 10 µg/mL (Mythimna separata [5]): 20%; mortality at 10 µg/mL (Plutella xylostella [7]): 0%; mortality at 20 µg/mL (Plutella xylostella [9]): 50% |
| CC(=O)OCc1cc(C(=O)Nc2c(C)cccc2C(=O)NC2CC2)n(-c2ncccc2Cl)n1 | 40 | 100 | 100 | 100 |  |
| CNC(=O)c1cc(C(=O)Nc2c(C)cc(Cl)cc2C(=O)NC)n(-c2ncccc2Cl)n1 |  | 60 | 100 |  |  |
| CCOC(=O)c1cc(C(=O)Nc2c(C)cc(Cl)cc2C(=O)NC)n(-c2ncccc2Cl)n1 |  |  | 80 |  |  |
| CC(=O)OCc1cc(C(=O)Nc2c(C)cccc2C(=O)NC(C)C)n(-c2ncccc2Cl)n1 | 100 | 100 | 100 | 100 | mortality at 10 µg/mL (Mythimna separata [5]): 0%; mortality at 10 µg/mL (Plutella xylostella [7]): 60%; mortality at 20 µg/mL (Plutella xylostella [9]): 100%; mortality at 5 µg/mL (Plutella xylostella [10]): 0% |
| CC(=O)OCc1cc(C(=O)Nc2c(C)cc(Cl)cc2C(=O)NC(C)C)n(-c2ncccc2Cl)n1 | 100 | 100 | 100 | 100 | mortality at 10 µg/mL (Mythimna separata [5]): 20%; mortality at 2.5 µg/mL (Plutella xylostella [6]): 60%; mortality at 10 µg/mL (Plutella xylostella [7]): 100%; mortality at 1 µg/mL (Plutella xylostella [8]): 0%; mortality at 20 µg/mL (Plutella xylostella [9]): 100%; mortality at 5 µg/mL (Plutella xylostella [10]): 95% |
| CNC(=O)c1cc(Cl)cc(C)c1NC(=O)c1cc(C(=O)NCc2ccccc2)nn1-c1ncccc1Cl | 20 | 100 | 100 | 100 |  |
| CNC(=O)c1cc(Cl)cc(C)c1NC(=O)c1cc(C(=O)NC2CCCCC2)nn1-c1ncccc1Cl |  |  | 0 |  |  |
| CNC(=O)c1cc(Cl)cc(C)c1NC(=O)c1cc(CNC(=O)c2ccccc2)nn1-c1ncccc1Cl |  |  | 20 |  |  |
| CNC(=O)c1cc(Cl)cc(C)c1NC(=O)c1cc(COC(=O)c2ccccc2)nn1-c1ncccc1Cl | 40 | 100 | 100 | 100 |  |
| CCCCOC(=O)c1cc(C(=O)Nc2c(C)cc(Cl)cc2C(=O)NC)n(-c2ncccc2Cl)n1 |  |  | 80 |  |  |
| CNC(=O)c1cc(Cl)cc(C)c1NC(=O)c1cc(C(=O)NC(C)C)nn1-c1ncccc1Cl | 60 | 100 | 100 | 100 |  |
| CNC(=O)c1cc(Cl)cc(C)c1NC(=O)c1cc(CNS(C)(=O)=O)nn1-c1ncccc1Cl |  | 60 | 100 |  |  |
| CNC(=O)c1cc(Cl)cc(C)c1NC(=O)c1cc(C(=O)OC(C)C)nn1-c1ncccc1Cl |  |  | 80 |  |  |
| CNC(=O)c1cc(C(=O)Nc2c(C)cc(Cl)cc2C(=O)NC(C)C)n(-c2ncccc2Cl)n1 |  | 60 | 100 |  |  |
| CNC(=O)c1cc(Cl)cc(C)c1NC(=O)c1cc(COC(=O)C(F)(F)F)nn1-c1ncccc1Cl | 20 | 100 | 100 | 100 |  |
| CCOC(=O)c1cc(C(=O)Nc2c(C)cc(Cl)cc2C(=O)NCc2ccccc2)n(-c2ncccc2Cl)n1 |  |  | 20 |  |  |
